Results as given in ChEMBL document CHEMBL1122418, “Synthesis of 3-hydroxy-3-cyclohexylbutyric acid derivatives. 2. Cyclic analogues of mevalonic acid” (1983).

Assays:
Type in all cases: functional
[1] = species: Rattus norvegicus; test: Percent inhibition of [14C]acetate incorporation into CO2, after incubation with rat liver slices at 5x10E-4 M concentration
Procedure, shortened: (§1)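 Rat liver slices (250 mg) incubated in 4 mL Krebs-Ringer bicarbonate buffer, pH 7.4, with 4 mM [2-14C]acetate, with or without test compound; label recovered in CO2, long-chain fatty acids and cholesterol measured and inhibition calculated against untreated slices. Values are arithmetic means of three determinations.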

[2] = species: Rattus norvegicus; test: Percent inhibition of [14C]acetate incorporation into long-chain fatty acids, after incubation with rat liver slices at 5x10E-4 M concentration; procedure, shortened: as §1
[3] = species: Rattus norvegicus; test: Percent inhibition of [14C]acetate incorporation into cholesterol, after incubation with rat liver slices at 5x10E-4 M concentration; procedure, shortened: as §1
[4] = species: Rattus norvegicus; test: Percent inhibition of [14C]acetate incorporation into CO2, after incubation with rat liver slices at 5x10E-3 M concentration; procedure, shortened: as §1
[5] = species: Rattus norvegicus; test: Percent inhibition of [14C]acetate incorporation into cholesterol, after incubation with rat liver slices at 5x10E-3 M concentration; procedure, shortened: as §1
[6] = species: Rattus norvegicus; test: Percent inhibition of [14C]acetate incorporation into long-chain fatty acids, after incubation with rat liver slices at 5x10E-3 M concentration; procedure, shortened: as §1

SMILES | inhibition at 500 µM [1] | inhibition at 500 µM [2] | inhibition at 500 µM [3] | inhibition at 5000 µM [4] | inhibition at 5000 µM [5] | inhibition at 5000 µM [6]
CO[C@H]1CCCC[C@H]1C(C)(O)CC(=O)O (some centres undefined) | 39% | 57% | 25% |  |  | 
CC1CC(=O)O[C@H]2CCCC[C@@H]12 (some centres undefined) | 10% | 10% | 10% | 24% | 39% | 62%
CC1(O)CC(=O)O[C@H]2CCCC[C@H]21 (some centres undefined) | 10% | 10% | 10% | 37% | 22% | 47%
CC(O)(CC(=O)O)[C@@H]1CCCC[C@@H]1O (some centres undefined) | 10% | 10% | 10% | 62% | 50% | 68%
CC(O)(CC(=O)O)C1CCCCC1 (centres undefined) [CYCLOBUTOIC ACID] | 62% | 72% | 32% |  |  | 
